Measured values published in ChEMBL document CHEMBL1124252, “Structure-activity relationships in 1,4-benzodioxan-related compounds. Investigation on the role of the dehydrodioxane ring on alpha 1-adrenoreceptor blocking activity” (J Med Chem, 1988).

Columns and labels:
[1] = biological target: T1, Adrenergic receptor alpha-2 (Rattus norvegicus, UniProt P22086+P19328+P22909); experiment: Alpha-2 adrenergic receptor blocking activity against clonidine-induced depression of the twitch response in prostatic portion of rat vas deferens; format: tissue-based
T1 sequence (P22086 whole entry): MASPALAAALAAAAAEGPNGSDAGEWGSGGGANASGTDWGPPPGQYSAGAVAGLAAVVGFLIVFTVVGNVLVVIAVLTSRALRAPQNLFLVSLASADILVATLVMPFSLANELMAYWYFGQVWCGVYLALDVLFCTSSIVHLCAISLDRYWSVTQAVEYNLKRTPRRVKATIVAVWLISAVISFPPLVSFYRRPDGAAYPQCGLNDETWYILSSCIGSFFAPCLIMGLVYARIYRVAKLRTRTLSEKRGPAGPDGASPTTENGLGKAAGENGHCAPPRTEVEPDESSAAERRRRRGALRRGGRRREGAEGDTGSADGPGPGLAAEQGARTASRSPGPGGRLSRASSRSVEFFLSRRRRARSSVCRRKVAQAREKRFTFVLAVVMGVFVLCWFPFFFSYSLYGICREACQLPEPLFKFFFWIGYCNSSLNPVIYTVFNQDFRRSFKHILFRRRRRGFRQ
T1 sequence (P19328 whole entry): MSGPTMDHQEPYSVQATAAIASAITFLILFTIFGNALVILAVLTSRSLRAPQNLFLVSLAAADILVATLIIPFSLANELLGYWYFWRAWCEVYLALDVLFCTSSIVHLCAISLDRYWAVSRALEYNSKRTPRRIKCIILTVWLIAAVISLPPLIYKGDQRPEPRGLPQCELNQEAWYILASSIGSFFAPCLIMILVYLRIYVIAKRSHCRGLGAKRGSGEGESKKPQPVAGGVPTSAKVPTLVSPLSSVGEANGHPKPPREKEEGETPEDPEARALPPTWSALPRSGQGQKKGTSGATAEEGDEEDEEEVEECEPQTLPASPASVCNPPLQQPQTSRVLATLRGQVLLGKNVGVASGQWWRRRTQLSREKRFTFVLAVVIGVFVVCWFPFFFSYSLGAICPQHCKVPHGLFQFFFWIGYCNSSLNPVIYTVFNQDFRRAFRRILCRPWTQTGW
T1 sequence (P22909 whole entry): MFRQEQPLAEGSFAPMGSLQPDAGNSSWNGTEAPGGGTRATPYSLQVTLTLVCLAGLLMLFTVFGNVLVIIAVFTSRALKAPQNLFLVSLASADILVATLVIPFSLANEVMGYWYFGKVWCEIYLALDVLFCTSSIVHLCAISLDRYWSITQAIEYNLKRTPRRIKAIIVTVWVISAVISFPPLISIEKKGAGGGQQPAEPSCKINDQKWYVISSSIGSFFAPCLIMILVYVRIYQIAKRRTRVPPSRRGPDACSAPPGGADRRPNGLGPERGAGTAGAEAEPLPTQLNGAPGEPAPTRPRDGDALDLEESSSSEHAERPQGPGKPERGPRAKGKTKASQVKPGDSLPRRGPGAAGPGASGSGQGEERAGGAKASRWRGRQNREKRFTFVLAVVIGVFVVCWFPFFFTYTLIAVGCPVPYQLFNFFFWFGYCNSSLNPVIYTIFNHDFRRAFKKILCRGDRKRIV
Summary of the method: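 Prostatic halves (12 mm) from male albino rat vas deferens, Krebs with propranolol 1 μM and cocaine 10 μM, 0.5–0.8 g tension, field-stimulated at 0.1 Hz, 3-ms pulses, 10-35 V. After ≥1 h equilibration, cumulative clonidine curves on twitch inhibition before and after 30 min antagonist. Dose ratios taken at 50% twitch inhibition; pA2 via Schild plot, slope constrained to -1.0.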

[2] = biological target: Adrenergic receptor alpha (Rattus norvegicus) (UniProt P15823+P23944+P43140+P22086+P19328+P22909); experiment: The alpha-1/alpha-2 selectivity ratio is the antilog of the difference between pA2 values at alpha-1 and alpha-2 adrenoceptors
[3] = biological target: T2, Adrenergic receptor alpha-1 (Rattus norvegicus, UniProt P15823+P23944+P43140); experiment: Alpha-1 adrenergic receptor blocking activity against norepinephrine-induced contraction in epididymal portion of rat vas deferens; format: tissue-based
T2 sequence (P15823 whole entry): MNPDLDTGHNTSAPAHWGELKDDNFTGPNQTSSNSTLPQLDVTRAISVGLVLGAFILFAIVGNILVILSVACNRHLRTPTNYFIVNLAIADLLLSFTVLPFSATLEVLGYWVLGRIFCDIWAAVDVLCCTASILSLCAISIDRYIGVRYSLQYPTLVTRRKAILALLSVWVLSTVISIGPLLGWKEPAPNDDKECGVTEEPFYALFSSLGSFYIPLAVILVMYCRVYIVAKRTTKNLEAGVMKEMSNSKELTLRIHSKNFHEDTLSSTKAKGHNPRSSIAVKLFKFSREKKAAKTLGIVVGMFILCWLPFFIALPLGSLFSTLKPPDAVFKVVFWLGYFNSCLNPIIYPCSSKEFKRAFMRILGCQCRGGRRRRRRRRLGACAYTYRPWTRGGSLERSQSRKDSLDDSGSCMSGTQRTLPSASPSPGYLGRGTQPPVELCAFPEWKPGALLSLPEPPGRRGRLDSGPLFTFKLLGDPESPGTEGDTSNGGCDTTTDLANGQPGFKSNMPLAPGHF
T2 sequence (P23944 whole entry): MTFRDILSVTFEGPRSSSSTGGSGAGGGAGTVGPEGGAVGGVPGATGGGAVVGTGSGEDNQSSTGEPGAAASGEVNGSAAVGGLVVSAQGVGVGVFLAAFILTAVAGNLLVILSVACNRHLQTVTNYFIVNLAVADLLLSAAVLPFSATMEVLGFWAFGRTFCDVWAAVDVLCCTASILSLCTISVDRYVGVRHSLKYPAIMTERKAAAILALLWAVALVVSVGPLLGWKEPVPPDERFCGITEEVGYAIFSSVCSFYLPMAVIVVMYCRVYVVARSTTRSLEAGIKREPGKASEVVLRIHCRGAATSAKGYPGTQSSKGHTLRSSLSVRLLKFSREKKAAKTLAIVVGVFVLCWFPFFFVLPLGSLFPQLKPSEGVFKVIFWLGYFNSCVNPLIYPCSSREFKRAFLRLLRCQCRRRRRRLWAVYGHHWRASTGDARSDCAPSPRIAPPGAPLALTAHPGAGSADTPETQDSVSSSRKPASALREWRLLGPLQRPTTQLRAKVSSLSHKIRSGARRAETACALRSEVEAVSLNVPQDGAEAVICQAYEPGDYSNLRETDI
T2 sequence (P43140 whole entry): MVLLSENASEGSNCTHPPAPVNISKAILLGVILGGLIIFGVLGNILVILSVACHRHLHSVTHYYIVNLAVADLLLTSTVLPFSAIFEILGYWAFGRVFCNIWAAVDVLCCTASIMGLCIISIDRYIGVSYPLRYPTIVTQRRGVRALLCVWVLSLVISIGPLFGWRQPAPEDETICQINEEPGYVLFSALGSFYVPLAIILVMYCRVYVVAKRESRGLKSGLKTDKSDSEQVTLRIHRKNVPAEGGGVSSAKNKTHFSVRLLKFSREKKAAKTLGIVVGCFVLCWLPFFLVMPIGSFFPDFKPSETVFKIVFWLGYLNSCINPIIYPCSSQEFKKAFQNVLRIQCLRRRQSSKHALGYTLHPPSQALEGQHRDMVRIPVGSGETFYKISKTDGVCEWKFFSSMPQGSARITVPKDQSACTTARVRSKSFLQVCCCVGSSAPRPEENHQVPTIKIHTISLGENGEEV
Summary of the method: (§1)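 Epididymal halves (14 mm) of vas deferens from male albino rats (175-200 g), Krebs with propranolol 1 μM and cocaine 10 μM, 0.4 g tension. Equilibrated ≥1 h; cumulative norepinephrine curves, first discarded, second control, third after 30 min antagonist. Time-control tissues run in parallel. pA2 from Schild plots constrained to slope -1.0, each concentration tested five times.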

[4] = biological target: T2, Adrenergic receptor alpha-1; experiment: Alpha-1-Adrenoceptor blocking activity against norepinephrine-induced contraction in epididymal portion of rat vas deferens; format: functional, tissue-based; summary of the method: as §1

pA2 [1] | Selectivity [2] | pA2 [3] | pA2 [4] | SMILES
6.09 | 71 | 7.94 |  | COc1cccc(OC)c1OCCNC[C@@H]1COc2ccccc2S1
6.09 | 17 | 7.33 |  | COc1cccc(OC)c1OCCNC[C@@H]1COc2ccccc2[C@H]1O
6.53 | 229 | 8.89 |  | COc1cccc(OC)c1OCCNC[C@@H]1CSc2ccccc2C1=O
6.52 | 257 | 8.93 |  | COc1cccc(OC)c1OCCNC[C@@H]1COc2ccccc2C1=O
6.15 | 469 | 9.05 |  | COc1cccc(OC)c1OCCNC[C@@H]1CSc2ccccc2O1
6.63 | 407 | 9.24 |  | COc1cccc(OC)c1OCCNCC1COc2ccccc2O1 (stereo not given)
7.05 | 141 |  | 9.2 | COc1cccc(OC)c1OCCNC[C@@H]1CCc2ccccc2O1
6.41 | 8 | 7.33 |  | COc1cccc(OC)c1OCCNCc1cccc2ccccc12
6.1 | 13 | 7.22 |  | COc1cccc(OC)c1OCCNC[C@@H]1COc2ccccc2[C@@H]1O
6.4 | 22 | 7.75 |  | COc1cccc(OC)c1OCCNCc1ccc2ccccc2c1
6.24 | 30 | 7.71 |  | COc1cccc(OC)c1OCCNC[C@@H]1C[S@@+]([O-])c2ccccc2O1 (relative stereo)
6.24 | 20 | 7.54 |  | COc1cccc(OC)c1OCCNC[C@@H]1C[S@+]([O-])c2ccccc2O1 (relative stereo)
5.8 | 6 |  | 6.6 | COc1cccc(OC)c1OCCNC[C@@H]1CS(=O)(=O)c2ccccc2O1
6.28 | 49 | 7.97 |  | COc1cccc(OC)c1OCCNC[C@@H]1COc2ccccc2C1
6.04 | 4 |  | 6.6 | COc1cccc(OC)c1OCCNCc1cc2ccccc2[nH]1
